Data: ChEMBL document CHEMBL1926584, “Pterocarpanquinones, aza-pterocarpanquinone and derivatives: synthesis, antineoplasic activity on human malignant cell lines and antileishmanial activity on Leishmania amazonensis” (Bioorg Med Chem, 2011)

Legend:
HL-60 = assay: Antineoplastic activity against human HL60 cells after 72 hrs by MTT assay; format: functional, cell-based; conditions: HL-60, 72 h
In short: (§1)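 Tumour lines kept in RPMI 1640 with 10% FBS, 2 mM glutamine, penicillin/streptomycin, 37 °C, 5% CO2. Seeded at 10^5 cells/mL (adherent) or 3×10^5 cells/mL (leukemia). Compounds 0.1–25 µg/mL in DMSO 1%, 72 h. Vehicle controls got equal DMSO. MTT 0.5 mg/mL for 3 h, formazan dissolved in DMSO, absorbance at 595 nm. Doxorubicin 0.01–5 µg/mL as positive control.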

HCT-8 = assay: Antineoplastic activity against human HCT8 cells after 72 hrs by MTT assay; format: functional, cell-based; conditions: HCT-8, 72 h; in short: as §1
SF-295 = assay: Antineoplastic activity against human SF295 cells after 72 hrs by MTT assay; format: functional, cell-based; conditions: SF-295, 72 h; in short: as §1
MDA-MB-435 [1] = assay: Antineoplastic activity against human MDA-MB-435 cells after 72 hrs by MTT assay; format: functional, cell-based; conditions: MDA-MB-435, 72 h; in short: as §1
PBMC [2] = assay: Cytotoxicity against PHA activated human PBMC cells after 72 hrs by MTT assay; format: cell-based
In short: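 PBMC isolated from heparinized blood of healthy non-smoking donors (drug-free ≥15 days) by Ficoll-Hypaque density-gradient centrifugation. Plated at 3×10^5 cells/mL in RPMI 1640 with 20% FBS, glutamine and antibiotics, 37 °C, 5% CO2. Phytohemagglutinin (3%) added at start. After 24 h, compounds 0.1–25 µg/mL in DMSO 1% added for 72 h. MTT read-out at 595 nm.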

PBMC [3] = assay: Selectivity index, ratio of IC50 for PHA activated human PBMC cells to IC50 for human HL60 cells; format: functional
PBMC [4] = assay: Selectivity index, ratio of IC50 for PHA activated human PBMC cells to IC50 for human HCT8 cells; format: functional
PBMC [5] = assay: Selectivity index, ratio of IC50 for PHA activated human PBMC cells to IC50 for human SF295 cells; format: functional
PBMC [6] = assay: Selectivity index, ratio of IC50 for PHA activated human PBMC cells to IC50 for human MDA-MB-435 cells; format: functional
K562 = assay: Antineoplastic activity against human K562 cells after 72 hrs by MTT assay; format: functional, cell-based; conditions: K562, 72 h; in short: as §1
PBMC [7] = assay: Selectivity index, ratio of IC50 for PHA activated human PBMC cells to IC50 for human K562 cells; format: functional
Leishmania amazonensis [8] = assay: Antileishmanial activity against Leishmania amazonensis promastigotes after 72 hrs by MTT assay; format: functional, organism-based
In short: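 Promastigotes grown at 26 °C in Schneider's medium with 10% FBS. Inoculum 1.0×10^6/ml, compounds 0–20 µM, 72 h at 26 °C. MTT (5 mg/mL solution) added for 2 h, then DMSO, OD at 570 nm. Pentamidine isethionate as reference. Experiments repeated at least three times; IC50 derived by software fitting.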

Leishmania amazonensis [9] = assay: Antileishmanial activity against Leishmania amazonensis amastigotes infected in BALB/c mouse peritoneal macrophages after 72 hrs by microscopy; format: functional, organism-based
In short: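 Resident BALB/c peritoneal macrophages in RPMI, 2×10^6/mL, 1 h at 37 °C, 5% CO2. Infected with stationary-phase promastigotes at 3:1 parasite/macrophage for 3 h, then washed with PBS. Compounds 0–20 µM in duplicate for 72 h. Hematological stain and light microscopy, amastigotes counted in ≥100 macrophages. Pentamidine reference. Repeated at least three times.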

J774 = assay: Cytotoxicity against mouse J774 cells after 72 hrs by MTT assay; format: cell-based; conditions: J774, 72 h
In short: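 J774 murine macrophages (2×10^6 in 200 µL) incubated with a range of compound concentrations for 72 h at 37 °C/5% CO2. Viability by MTT. Pentamidine isethionate as reference. Experiments repeated at least three times.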

MDA-MB-435 [10] = assay: Ratio of doxorubicin IC50 to compound IC50 for human MDA-MB-435 cells; format: functional

IC50 (HL-60) [µM]	IC50 (HCT-8) [µM]	IC50 (MDA-MB-435 [1]) [µM]	IC50 (K562) [µM]	IC50 (Leishmania amazonensis [9]) [µM]	Compound	IC50 (SF-295) [µM]	IC50 (PBMC [2]) [µM]	Ratio IC50 (PBMC [3])	Ratio IC50 (PBMC [4])	Ratio IC50 (PBMC [5])	Ratio IC50 (PBMC [6])	Ratio IC50 (PBMC [7])	IC50 (Leishmania amazonensis [8]) [µM]	IC50 (J774) [µM]	Ratio IC50 (MDA-MB-435 [10])
0.5	2.8	1.8	–	–	O=C1C2=C(OCC=C2)C(=O)c2ccccc21	2.3	< 1.4	2.8	0.5	0.6	0.78	–	–	–	–
7.4	0.6	0.4	5.5	> 20	Cc1ccc(S(=O)(=O)N2c3ccccc3[C@H]3COC4=C(C(=O)c5ccccc5C4=O)[C@H]32)cc1 (racemic)	3.9	23	3.12	38.5	5.92	57.7	4.33	15	> 100	2
17.4	21.2	30.8	13.5	–	COc1c2c(c(OC)c3ccccc13)[C@H]1Oc3ccccc3[C@H]1CO2 (racemic)	22.4	–	–	–	–	–	–	–	–	–
> 51	> 51	> 51	46.7	–	COc1c2c(c(OC)c3ccccc13)[C@@H]1[C@H](CO2)c2ccccc2N1S(=O)(=O)c1ccc(C)cc1 (racemic)	> 51	–	–	–	–	–	–	–	–	–
4.1	> 13	> 13	8	0.5	COC(=O)c1ccc2c(c1)[C@H]1COC3=C(C(=O)c4ccccc4C3=O)[C@H]1O2 (racemic)	> 13	–	–	–	–	–	–	2.8	22.5	–
0.04	–	–	1.67	–	COc1cccc2c1C(=O)c1c(O)c3c(c(O)c1C2=O)C[C@@](O)(C(=O)CO)C[C@@H]3O[C@H]1C[C@H](N)[C@H](O)[C@H](C)O1 [DOXORUBICIN]	–	–	–	–	–	–	–	–	–	–
> 112	> 112	> 112	> 112	–	c1ccc2c(c1)CC[C@@H]1c3ccccc3O[C@H]21	> 112	–	–	–	–	–	–	–	–	–
3	6	10.7	13.5	1.25	COc1cc(C=O)cc2c1O[C@@H]1C3=C(OC[C@H]21)C(=O)c1ccccc1C3=O (racemic)	7.4	6	2	1	0.8	0.56	–	1.27	18	–
3.5	10.4	11.4	3.3	> 20	COc1ccc2c(c1)O[C@@H]1C3=C(OC[C@H]21)C(=O)c1ccccc1C3=O (racemic)	17.7	7.8	2.22	0.75	0.44	0.68	9.4	2.85	49.5	–
6.3	8.3	17.4	–	1.85	O=C1C2=C(C(=O)c3ccccc31)[C@H]1Oc3ccc([N+](=O)[O-])cc3[C@H]1CO2 (racemic)	8.9	8.6	1.36	1.06	0.96	0.49	–	1.07	12.1	–
> 112	> 112	> 112	> 112	–	c1ccc2c(c1)O[C@@H]1c3ccccc3OC[C@H]21	> 112	–	–	–	–	–	–	–	–	–
1.3	2.6	2.3	–	1.45	O=C1C2=C(C(=O)c3ccccc31)[C@H]1Oc3ccccc3[C@H]1CO2 (racemic) [PTEROCARPANQUINONE]	3.6	> 20	15.4	7.7	5.5	8.7	12	1.73	18.5	0.42
1	3	0.5	1.9	2.15	Cc1ccc(S(=O)(=O)N2c3ccccc3[C@H]3CCc4ccccc4[C@H]32)cc1	> 62.5	7.2	7.2	2.4	0.11	14.4	–	4.85	23	–
6.1	9	5	6.4	–	Cc1ccc(S(=O)(=O)N2c3ccccc3[C@H]3COc4ccccc4[C@H]32)cc1	31.5	–	–	–	–	–	–	–	–	–
–	–	–	–	1.5	N=C(N)c1ccc(OCCCCCOc2ccc(C(=N)N)cc2)cc1 [PENTAMIDINE]	–	–	–	–	–	–	–	2.2	70	–
